The text below walks through data of ChEMBL document CHEMBL4376814, “Novel cyclin-dependent kinase 9 (CDK9) inhibitor with suppression of cancer stemness activity against non-small-cell lung cancer” (Eur J Med Chem, 2019).

Calls of active or inactive are those of the source. The calls are words filed in the database; no cut-off is given here.

Data set [1] addresses CDK4/Cyclin D3 (Homo sapiens) (UniProt P11802+P30281). As to the kind of experiment: Inhibition of recombinant full-length human CDK4/cyclinD3 at 500 nM using Rb fragment as substrate measured after 40 mins in presence of [gamma33P]ATP by scintillation counting method relative to control. Format: protein-complex assay. In outline: (§1)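 Percent inhibition of kinase activity at a single compound concentration, measured by the outsourced Eurofins KinaseProfiler panel. Values are the mean of two independent experiments.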

Data set [2] addresses Macrophage colony-stimulating factor 1 receptor (Homo sapiens) (UniProt P07333). In words: Inhibition of recombinant human Fms (538 to end residues) at 1 uM using KKKSPGEYVNIEFG as substrate measured after 40 mins in presence of [gamma33P]ATP by scintillation counting method relative to control.
Data set [3] relates to A549. As to the kind of experiment: Induction of cell cycle arrest in human A549 cells assessed as accumulation at G2/M phase after 24 hrs by propidium iodide/RNase staining based flow cytometric analysis. It is filed as functional. Summed up: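 A549 and H1299 plated at 5×10^5 cells/mL in 6-well plates, treated after adherence for 24 h. Washed with PBS, fixed overnight in ice-cold 75% ethanol, stained with propidium iodide plus RNase A for 30 min at 37 °C, analysed by flow cytometry for phase distribution. Means ± SD, three independent experiments.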
(Flow cytometry measures light scatter and fluorescence of single cells or particles in a stream.)

Data set [4] addresses MAP/microtubule affinity-regulating kinase 4 (Homo sapiens) (UniProt Q96L34). In words: Inhibition of full-length recombinant human MARK4 at 1 uM using KKKVSRSGLYRSPSMPENLNRPR as substrate measured after 40 mins in presence of [gamma33P]ATP by scintillation counting method relative to control. In outline:
as §1

For data set [5], the target named is Wee1-like protein kinase 2 (Homo sapiens) (UniProt P0C1S8). In words: Inhibition of recombinant full-length human Wee1B at 1 uM using LSNLYHQGKFLQTFCGSPLYRRR as substrate measured after 120 mins in presence of [gamma33P]ATP by scintillation counting method relative to control.
The subject of data set [6] is Hepatocyte growth factor receptor (Homo sapiens), P08581 [D1228H]. In words: Inhibition of recombinant human MET A1209G/V1290L/D1246H mutant (974 to end residues) at 1 uM using KKKGQEEEYVFIE as substrate measured after 40 mins in presence of [gamma33P]ATP by scintillation counting method relative to control.
Data set [7] concerns the target Phosphatidylinositol 4-phosphate 3-kinase C2 domain-containing subunit alpha (Homo sapiens) (UniProt O00443). In words: Inhibition of recombinant human PI3KC2alpha (299 to end residues) at 1 uM using phosphatidylinositol as substrate measured after 40 mins by HTRF assay relative to control. (TR-FRET usually uses a lanthanide donor and a delayed reading to cut background.)

For data set [8], the target named is Serine/threonine-protein kinase WNK3 (Homo sapiens) (UniProt Q9BYP7). In words: Inhibition of recombinant human WNK3 (1 to 434 residues) at 1 uM using MBP as substrate measured after 40 mins in presence of [gamma33P]ATP by scintillation counting method relative to control. In outline: (§2)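 Single-point inhibition at 1 µM was measured in the Eurofins KinaseProfiler panel. Values are the mean of two independent experiments.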

For data set [9], the system named is RAC-beta serine/threonine-protein kinase (Homo sapiens), P31751 [S474D]. As to the kind of experiment: Inhibition of recombinant human pkb-beta S474D mutant (120 to end residues) at 1 uM using GRPRTSSFAEGKK as substrate measured after 40 mins in presence of [gamma33P]ATP by scintillation counting method relative to control.
Sequence of RAC-beta serine/threonine-protein kinase (Homo sapiens), P31751 [S474D] (P31751 whole entry S474D): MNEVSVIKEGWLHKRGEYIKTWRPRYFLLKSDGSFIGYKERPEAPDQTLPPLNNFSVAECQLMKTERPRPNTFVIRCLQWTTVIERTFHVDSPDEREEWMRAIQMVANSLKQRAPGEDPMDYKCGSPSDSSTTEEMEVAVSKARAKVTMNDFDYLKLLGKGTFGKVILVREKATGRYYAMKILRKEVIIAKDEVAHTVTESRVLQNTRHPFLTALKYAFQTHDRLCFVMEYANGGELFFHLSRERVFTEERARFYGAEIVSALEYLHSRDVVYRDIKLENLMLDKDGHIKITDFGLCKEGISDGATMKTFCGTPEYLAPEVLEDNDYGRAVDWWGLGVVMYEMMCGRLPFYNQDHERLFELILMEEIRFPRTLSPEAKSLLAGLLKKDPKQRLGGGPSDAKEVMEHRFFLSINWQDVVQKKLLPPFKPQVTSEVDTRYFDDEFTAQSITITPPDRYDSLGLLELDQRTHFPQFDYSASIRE
Data set [10] addresses Calcium/calmodulin-dependent protein kinase type 1D (Homo sapiens) (UniProt Q8IU85). As to the kind of experiment: Inhibition of recombinant full-length human CaMK1delta at 1 uM using calmodulin as substrate measured after 40 mins in presence of [gamma33P]ATP by scintillation counting method relative to control.
The target in data set [11] is Mitogen-activated protein kinase kinase kinase 2 (Homo sapiens) (UniProt Q9Y2U5). As to the kind of experiment: Inhibition of full-length recombinant human MEKK2 at 1 uM using myelin basic protein as substrate measured after 40 mins in presence of [gamma33P]ATP by scintillation counting method relative to control. Summed up: as §1
Sequence of Mitogen-activated protein kinase kinase kinase 2 (Homo sapiens) (Q9Y2U5 whole entry, the tested form may be a part): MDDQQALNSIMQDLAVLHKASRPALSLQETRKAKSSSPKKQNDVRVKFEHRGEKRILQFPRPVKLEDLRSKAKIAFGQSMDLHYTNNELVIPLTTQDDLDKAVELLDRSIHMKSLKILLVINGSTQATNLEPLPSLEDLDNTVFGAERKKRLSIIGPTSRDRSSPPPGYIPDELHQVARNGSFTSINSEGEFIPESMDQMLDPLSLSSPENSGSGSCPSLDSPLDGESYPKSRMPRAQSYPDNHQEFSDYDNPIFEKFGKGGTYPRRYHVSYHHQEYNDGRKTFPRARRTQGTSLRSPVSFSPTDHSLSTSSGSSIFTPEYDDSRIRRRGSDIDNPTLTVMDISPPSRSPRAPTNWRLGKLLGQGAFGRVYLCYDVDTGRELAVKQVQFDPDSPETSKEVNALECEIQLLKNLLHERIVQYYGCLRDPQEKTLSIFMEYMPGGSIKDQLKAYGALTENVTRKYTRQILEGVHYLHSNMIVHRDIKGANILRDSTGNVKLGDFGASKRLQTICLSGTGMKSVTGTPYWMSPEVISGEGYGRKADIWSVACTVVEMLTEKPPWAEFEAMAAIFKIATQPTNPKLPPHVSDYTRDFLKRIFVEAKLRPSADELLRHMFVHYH
The target in data set [12] is Mitogen-activated protein kinase kinase kinase 5 (Homo sapiens) (UniProt Q99683). As to the kind of experiment: Inhibition of recombinant human ASK1 (649 to 946 residues) at 1 uM using myelin basic protein as substrate measured after 40 mins in presence of [gamma33P]ATP by scintillation counting method relative to control.
Data set [13] deals with Interleukin-1 receptor-associated kinase 1 (Homo sapiens) (UniProt P51617). Conditions: 1 uM.
The target in data set [14] is Ephrin type-A receptor 3 (Homo sapiens) (UniProt P29320). In words: Inhibition of recombinant human EphA3 (568 to end residues) at 1 uM using poly(Glu, Tyr) 4:1 as substrate measured after 40 mins in presence of [gamma33P]ATP by scintillation counting method relative to control.
Sequence of Ephrin type-A receptor 3 (Homo sapiens) (P29320 whole entry): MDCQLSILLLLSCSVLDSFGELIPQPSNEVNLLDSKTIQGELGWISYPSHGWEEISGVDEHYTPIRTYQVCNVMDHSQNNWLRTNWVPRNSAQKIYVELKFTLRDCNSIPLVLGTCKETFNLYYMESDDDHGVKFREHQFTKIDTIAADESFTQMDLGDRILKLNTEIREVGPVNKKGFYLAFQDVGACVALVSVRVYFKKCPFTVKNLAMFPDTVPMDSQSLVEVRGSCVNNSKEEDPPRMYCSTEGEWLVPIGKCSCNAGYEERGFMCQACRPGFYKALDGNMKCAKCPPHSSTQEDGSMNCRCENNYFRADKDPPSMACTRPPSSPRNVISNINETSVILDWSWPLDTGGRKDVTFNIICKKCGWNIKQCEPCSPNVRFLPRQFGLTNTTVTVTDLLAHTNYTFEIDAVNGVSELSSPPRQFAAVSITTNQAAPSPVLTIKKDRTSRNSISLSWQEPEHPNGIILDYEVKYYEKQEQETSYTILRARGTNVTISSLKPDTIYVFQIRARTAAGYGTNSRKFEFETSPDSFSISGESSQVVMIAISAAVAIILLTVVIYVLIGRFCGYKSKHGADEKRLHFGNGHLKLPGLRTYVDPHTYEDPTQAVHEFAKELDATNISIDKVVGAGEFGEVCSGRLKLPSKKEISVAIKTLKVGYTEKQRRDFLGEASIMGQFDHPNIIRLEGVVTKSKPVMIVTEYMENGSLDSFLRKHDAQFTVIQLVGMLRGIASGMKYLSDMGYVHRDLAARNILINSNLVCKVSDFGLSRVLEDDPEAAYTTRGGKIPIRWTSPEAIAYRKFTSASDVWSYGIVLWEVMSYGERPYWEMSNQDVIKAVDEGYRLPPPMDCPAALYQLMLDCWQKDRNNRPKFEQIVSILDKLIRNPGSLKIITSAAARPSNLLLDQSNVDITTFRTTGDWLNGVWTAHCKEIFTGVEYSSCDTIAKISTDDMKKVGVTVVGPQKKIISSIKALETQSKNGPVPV
In data set [15] the test system is Angiopoietin-1 receptor (Homo sapiens), Q02763 [Q939H,Q940H,Y897S]. In words: Inhibition of human Tie2 Q939H/Q940H/Y897S mutant (771 to end residues) at 1 uM using EFPIYDFLPAKKK as substrate measured after 40 mins in presence of [gamma33P]ATP by scintillation counting method relative to control. Summed up:
as §2

Data set [16] deals with Cyclin-dependent kinase 5/CDK5 activator 1 (Homo sapiens) (UniProt Q00535+Q15078). In words: Inhibition of recombinant full-length human CDK5/p25 at 1 uM using Histone H1 as substrate measured after 40 mins in presence of [gamma33P]ATP by scintillation counting method relative to control. Format: protein-complex assay.
Sequence of Cyclin-dependent kinase 5/CDK5 activator 1 (Homo sapiens) (Q00535 whole entry): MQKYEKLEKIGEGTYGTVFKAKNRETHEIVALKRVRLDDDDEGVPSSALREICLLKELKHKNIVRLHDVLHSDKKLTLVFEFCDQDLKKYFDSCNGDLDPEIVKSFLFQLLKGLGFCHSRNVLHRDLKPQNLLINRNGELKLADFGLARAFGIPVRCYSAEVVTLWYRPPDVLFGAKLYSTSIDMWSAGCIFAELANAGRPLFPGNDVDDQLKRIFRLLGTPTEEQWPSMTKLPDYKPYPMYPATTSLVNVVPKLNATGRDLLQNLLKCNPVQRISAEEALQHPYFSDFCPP
Sequence of Cyclin-dependent kinase 5/CDK5 activator 1 (Homo sapiens) (Q15078 99-307 partner limits assumed): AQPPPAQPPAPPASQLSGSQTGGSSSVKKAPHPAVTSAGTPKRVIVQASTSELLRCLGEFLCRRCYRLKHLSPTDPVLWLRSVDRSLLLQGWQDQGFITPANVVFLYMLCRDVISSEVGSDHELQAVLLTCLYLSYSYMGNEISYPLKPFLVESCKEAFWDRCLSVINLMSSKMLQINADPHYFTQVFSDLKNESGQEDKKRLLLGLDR
In data set [17] the target is Mitogen-activated protein kinase 14 (Homo sapiens) (UniProt Q16539). In words: Inhibition of recombinant full-length human SAPK2a at 1 uM using myelin basic protein as substrate measured after 40 mins in presence of [gamma33P]ATP by scintillation counting method relative to control.
Sequence of Mitogen-activated protein kinase 14 (Homo sapiens) (Q16539 whole entry): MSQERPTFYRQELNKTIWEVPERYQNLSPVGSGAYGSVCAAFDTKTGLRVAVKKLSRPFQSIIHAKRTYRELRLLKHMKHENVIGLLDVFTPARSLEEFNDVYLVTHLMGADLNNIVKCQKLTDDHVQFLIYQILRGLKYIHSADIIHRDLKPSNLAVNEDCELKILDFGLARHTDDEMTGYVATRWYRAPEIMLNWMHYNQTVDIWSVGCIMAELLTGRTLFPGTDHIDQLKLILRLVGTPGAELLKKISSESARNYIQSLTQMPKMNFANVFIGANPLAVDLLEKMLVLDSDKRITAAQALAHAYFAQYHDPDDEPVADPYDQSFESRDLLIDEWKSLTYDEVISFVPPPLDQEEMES
The subject of data set [18] is A549. In words: Induction of apoptosis in human A549 cells assessed as increase in Bim protein expression at 0.25 to 1 uM after 24 hrs by Western blot analysis. It is filed as functional, cell-based. In outline: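 A549 or H1299 cells exposed to the indicated concentrations for 24 h. Protein extracts then immunoblotted for apoptosis-pathway proteins (Bcl2, Bim, cleaved caspase 3).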
(In general: In western blotting, separated proteins are transferred to a membrane and probed.)

For data set [19], the target named is Tyrosine-protein kinase JAK1 (Homo sapiens) (UniProt P23458). In words: Inhibition of recombinant human JAK1 (866 to end residues) at 1 uM using GEEPLYWSFPAKKK as substrate measured after 40 mins in presence of [gamma33P]ATP by scintillation counting method relative to control.
Data set [20] has as its target Dual specificity mitogen-activated protein kinase kinase 3 (Homo sapiens) (UniProt P46734). As to the kind of experiment: Inhibition of human MKK3 at 1 uM by radiometric method relative to control. Summed up: as §1
In another data set the target is CDK4/Cyclin D3 (Homo sapiens, UniProt P11802). As to the kind of experiment: Inhibition of recombinant full-length human CDK4/cyclinD3 using Rb fragment as substrate measured after 40 mins in presence of [gamma33P]ATP by scintillation counting method. It is filed as protein-complex assay.
Sequence of CDK4/Cyclin D3 (P11802 whole entry, the tested form may be a part): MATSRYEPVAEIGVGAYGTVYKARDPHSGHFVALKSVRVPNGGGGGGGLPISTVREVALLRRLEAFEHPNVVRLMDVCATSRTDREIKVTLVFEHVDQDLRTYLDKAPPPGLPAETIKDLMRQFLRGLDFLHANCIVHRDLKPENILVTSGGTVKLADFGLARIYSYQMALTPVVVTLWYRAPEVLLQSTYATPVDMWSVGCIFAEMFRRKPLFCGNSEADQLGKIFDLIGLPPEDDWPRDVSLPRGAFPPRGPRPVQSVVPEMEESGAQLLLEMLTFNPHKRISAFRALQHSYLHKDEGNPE
Sequence of CDK4/Cyclin D3 (P30281 whole entry, further chain, the tested form may be a part): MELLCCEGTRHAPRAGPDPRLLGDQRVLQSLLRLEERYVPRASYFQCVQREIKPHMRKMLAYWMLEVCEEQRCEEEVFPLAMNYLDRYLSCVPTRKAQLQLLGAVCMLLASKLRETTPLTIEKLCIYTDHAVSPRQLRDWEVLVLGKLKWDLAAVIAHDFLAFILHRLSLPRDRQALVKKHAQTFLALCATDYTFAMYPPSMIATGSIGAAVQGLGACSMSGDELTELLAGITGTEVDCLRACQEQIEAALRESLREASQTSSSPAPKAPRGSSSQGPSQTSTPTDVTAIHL
The nature of data set [21]: Intrinsic clearance in Sprague-Dawley rat liver microsomes at 2 uM in presence of NADPH measured up to 1 hr by HPLC analysis. Format: ADME, Microsome.

Sequence of MAP/microtubule affinity-regulating kinase 4 (Homo sapiens) (Q96L34 whole entry): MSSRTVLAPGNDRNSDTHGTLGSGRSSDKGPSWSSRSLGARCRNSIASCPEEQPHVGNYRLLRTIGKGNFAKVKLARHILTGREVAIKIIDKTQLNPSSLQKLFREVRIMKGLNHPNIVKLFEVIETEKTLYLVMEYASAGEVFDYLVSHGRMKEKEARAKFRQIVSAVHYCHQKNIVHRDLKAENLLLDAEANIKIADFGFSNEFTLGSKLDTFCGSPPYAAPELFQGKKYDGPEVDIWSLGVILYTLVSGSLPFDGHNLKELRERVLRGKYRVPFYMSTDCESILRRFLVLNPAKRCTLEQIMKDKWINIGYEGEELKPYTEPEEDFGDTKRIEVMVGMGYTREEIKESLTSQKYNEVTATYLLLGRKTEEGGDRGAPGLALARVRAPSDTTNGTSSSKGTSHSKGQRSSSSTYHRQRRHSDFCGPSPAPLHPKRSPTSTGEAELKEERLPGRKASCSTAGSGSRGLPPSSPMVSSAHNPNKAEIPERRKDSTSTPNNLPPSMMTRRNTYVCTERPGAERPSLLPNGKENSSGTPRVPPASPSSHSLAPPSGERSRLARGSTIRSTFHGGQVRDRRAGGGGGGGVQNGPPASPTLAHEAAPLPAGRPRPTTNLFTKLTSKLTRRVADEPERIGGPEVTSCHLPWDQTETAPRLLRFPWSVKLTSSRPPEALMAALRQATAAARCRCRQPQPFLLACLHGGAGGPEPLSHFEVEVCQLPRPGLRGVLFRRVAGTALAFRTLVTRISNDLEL
Sequence of Dual specificity mitogen-activated protein kinase kinase 3 (Homo sapiens) (P46734 whole entry, the tested form may be a part): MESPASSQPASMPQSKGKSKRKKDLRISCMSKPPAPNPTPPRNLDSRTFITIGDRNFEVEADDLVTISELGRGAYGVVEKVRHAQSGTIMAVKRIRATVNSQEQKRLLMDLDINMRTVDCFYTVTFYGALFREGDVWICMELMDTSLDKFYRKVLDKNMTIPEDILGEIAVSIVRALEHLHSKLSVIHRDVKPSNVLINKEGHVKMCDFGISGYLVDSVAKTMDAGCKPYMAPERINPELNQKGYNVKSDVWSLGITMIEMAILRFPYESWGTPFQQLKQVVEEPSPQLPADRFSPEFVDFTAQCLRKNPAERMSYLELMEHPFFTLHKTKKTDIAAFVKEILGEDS

What is called inhibition is the drop in the measured response relative to a control, in per cent. As usually defined, the IC50 is the concentration that gives 50% inhibition. In the case of `CN(C)C(=O)c1cc2cnc(Nc3ccc(NC(=O)CCCCCCCN=C=S)cc3)nc2n1C1CCCC1`, the inhibition in data set [1] is 75%; in data set [2], 68%; in data set [4], 77%; in [5], -1%; in data set [6] it was 74%; in data set [7], -3%. Also, the inhibition was 12% in data set [8]; 23% in [9]; 3% in data set [10]; 27% in data set [11]; -7% in [12]; 98% in data set [13]. The inhibition in data set [14] came to 5%; in data set [15] it was 20%; in [16], 63%; in data set [17] it was 20%; in data set [19], 77%; in data set [20], 23%. In addition, in the data set with A549 [3], the Activity entry was “Dose-dependent effect”. Moreover, the result in the data set with A549 [18] was Active. Moreover, the IC50 at CDK4/Cyclin D3 worked out at 148 nM. In addition, in data set [21], the CLH is 57 µL/min/mg.
